Measured values collected from several papers.
Each line is one published result; the experiments were not run side by side.
Effect on: cell growth or viability

SMILES	cell line	method	time	IC50
COc1cccc2c1C(=O)c1c(O)c3c(c(O)c1C2=O)C[C@@](O)(C(=O)CO)C[C@@H]3O[C@H]1C[C@H](N)[C@H](O)[C@H](C)O1	HepG2	MTT		0.46 µM
CNC(=O)c1cc(Oc2ccc(NC(=O)Nc3ccc(Cl)c(C(F)(F)F)c3)cc2)ccn1	THLE3	imaging	72 h	8.78 µM
O=c1[nH]cc(F)c(=O)[nH]1	Huh-7	CCK-8	72 h	17.2 µM
Cc1nnc(-c2nn(Cc3ccc(Cl)cc3Cl)c3ccccc23)o1	HepG2		48 h	41.5 µM
COc1ccc(NC(=O)NCc2cn(Cc3ccc(Br)cc3)nn2)cc1	Huh-7	CCK-8	72 h	> 50 µM
Cc1cnc(CNC(=O)c2c(=O)c3ccc(N4CCCN(C)CC4)nc3n3c2sc2ccccc23)cn1	THLE3	imaging	72 h	2.49 µM
COc1ccc(NC(=O)Nc2cccc(-c3cn(Cc4ccccc4C)nn3)c2)cc1	Huh-7	CCK-8	72 h	10.8 µM
O=[N+]([O-])c1ccc(O)c(C=NNc2ccc(Cl)cc2)c1	HEK-293T	MTT	24 h	11.4 µM
O=C(Nc1cccc(-c2cn(Cc3ccc(Cl)cc3)nn2)c1)Nc1ccccc1Br	Huh-7	CCK-8	72 h	13.5 µM
O=[N+]([O-])c1cc(Br)c(O)c(C=NNc2ccccc2)c1	HEK-293T	MTT	24 h	23 µM
COc1ccc(NC(=O)Nc2cccc(-c3cn(Cc4cccc(Cl)c4)nn3)c2)cc1	Huh-7	CCK-8	72 h	13.5 µM
O=[N+]([O-])c1cc(I)c(O)c(C=NNc2ccc(Cl)cc2)c1	HEK-293T	MTT	24 h	12.3 µM
C=CCn1c(=O)c2cnc(Nc3ccc(N4CCN(C)CC4)cc3)nc2n1-c1ccc2c(n1)[C@@](O)(CC)CC2	KURAMOCHI	ATP luminescence	72 h	1.52 µM
O=[N+]([O-])c1cc(Br)c(O)c(C=NNc2ccc(Br)cc2)c1	HEK-293T	MTT	24 h	12.3 µM
COc1ccc(NC(=O)Nc2ccc(-c3cn(Cc4ccc(C)cc4)nn3)cc2)cc1	Huh-7	CCK-8	72 h	> 50 µM
O=[N+]([O-])c1ccc(O)c(C=NNc2ccc(C(F)(F)F)cc2)c1	HEK-293T	MTT	24 h	17 µM
CN1CCC(NC2CCc3[nH]c4c(C(N)=O)ccc(-c5ccccc5Cl)c4c3C2)CC1 (centres unmarked)	Ramos		96 h	0.0114 µM
